Pf Dd2 inh – inhibitors of Plasmodium falciparum Dd2 growth; P. falciparum Dd2 growth, SYBR Green, 72 h; stronger effect = lower value; activity change, % at 10 µM; hit rate 2.3% among 94,000; in the data active = activity change below about -80%; inconclusive = no clear call, values can overlap the other calls
KDM4C inh – inhibitors of human demethylase GASC-1 KDM4C; Q9H3R0; inhibition, % at 12.5 µM; hit rate 0.15% among 96,000; GST-KDM4C 2-372, H3K9me3 peptide, LANCE TR-FRET;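 active = mean replicate inhibition above about 25%, with at least 55% of replicates also reaching it, limit read from the data, passing the limit was not always enough; inconclusive = only one of those two conditions met; inactive = neither condition met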
Target sequence (Q9H3R0 2-372 limits assumed): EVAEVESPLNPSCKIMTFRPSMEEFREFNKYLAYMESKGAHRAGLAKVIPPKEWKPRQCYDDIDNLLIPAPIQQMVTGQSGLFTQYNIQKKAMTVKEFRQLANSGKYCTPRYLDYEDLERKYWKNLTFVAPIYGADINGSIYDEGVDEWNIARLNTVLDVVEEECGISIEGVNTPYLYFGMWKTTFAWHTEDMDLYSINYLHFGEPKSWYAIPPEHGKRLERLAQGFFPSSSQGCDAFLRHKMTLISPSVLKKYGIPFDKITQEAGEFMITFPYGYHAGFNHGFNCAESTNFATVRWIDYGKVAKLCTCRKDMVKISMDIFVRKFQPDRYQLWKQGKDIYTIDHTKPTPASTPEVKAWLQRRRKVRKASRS
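System – N-terminal GST-fused human GASC-1 (KDM4C) fragment, residues 2-372 · Input – enzyme final amount 10 nM · Technique – LANCE TR-FRET, Eu antibody, ULight-streptavidin, EDTA, ex 340 nm, em 618/671 nm · Medium – HEPES buffer, pH 7.5, plus ascorbate · Incubation – enzyme reaction 30 min, then detection 60 min, both room temperature · Reagent – H3K9me3 peptide with Fe(II)/2OG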
T cruzi growth-1 – inhibitors of T. cruzi proliferation | T. cruzi beta-gal in NIH3T3, GalScreen luminescence, 90 h | inhibition, % at 8.34 µM | hit rate 5.9% among 77,000;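 active = mean inhibition above about 93%, with at least 55% of replicates each passing it, limit read from the data, passing the limit was not always enough; inconclusive = only one of those two conditions holds; inactive = neither condition holds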
IDH1 R132H inh – blocks human IDH1 R132H reductase activity; diaphorase/resazurin fluorescence, 60 min; inhibition, % at 10 µM; hit rate 0.18% among 70,000; AID 624101; O75874; in the data active = inhibition above about 34%; inconclusive = no clear call, values can overlap the other calls; inactive = below about 11%;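 also: 0% = DMSO and 100% = no enzyme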
T cruzi growth-2 – Trypanosoma cruzi proliferation inhibition. shares compounds with T cruzi growth-1. T. cruzi beta-gal in NIH3T3, GalScreen luminescence, 90 h. inhibition, % at 8.35 µM. hit rate 72% among 5,600. AID 651739;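 active = mean replicate inhibition above about 95% and at least 55% of replicates individually reaching it, limit read from the data; inconclusive = only one of the two criteria is met; inactive = neither criterion is met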
T cruzi growth-3 – Trypanosoma cruzi proliferation inhibition | shares compounds with T cruzi growth-1 | AID 651740 | inhibition, % at 2.09 µM | hit rate 21% among 5,600 | T. cruzi beta-gal in NIH3T3, GalScreen luminescence, 90 h;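 active = mean inhibition above about 95%, with at least 55% of replicates also reaching it, limit read from the data; inconclusive = meets just one of the two conditions; inactive = meets neither condition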;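 also: plate controls were neutral control median for no effect and positive control median for full effect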
3T3 cytotox – NIH/3T3 (mouse) viability loss | cytotoxicity (signal decrease), % at 8.35 µM | AID 651742 | hit rate 14% among 5,600 | NIH/3T3 viability, CellTiter-Glo ATP luminescence, 90 h | shares compounds with T cruzi growth-1;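 active = mean signal decrease across replicates above about 35% based on untreated-well scatter, with enough replicates individually passing, limit read from the data; inconclusive = no rule stated though some were filed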;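 also: 0% = median of neutral control wells and 100% = median of positive control wells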
NIH3T3 tox 2 – cytotoxicity in mouse NIH/3T3 fibroblasts | shares compounds with T cruzi growth-1 | NIH/3T3 viability, CellTiter-Glo ATP luminescence, 90 h | hit rate 56% among 5,600 | inhibition, % at 24.9 µM;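 active = mean loss of cell viability signal at or above a set limit, and enough replicates individually reaching it; inconclusive = meets only the mean limit or only the replicate share; inactive = meets neither condition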;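 also: 0% = median of neutral control wells and 100% = median of positive control wells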
The depositor's hits bear a star; ? = inconclusive; / = no result shown. Only some compounds are listed: those with a hit (about 5.9% of all), similar ones and a draw of the others.

SMILES	Pf Dd2 inh	KDM4C inh	T cruzi growth-1	IDH1 R132H inh	T cruzi growth-2	T cruzi growth-3	3T3 cytotox	NIH3T3 tox 2
CCOc1cc([N+](=O)[O-])ccc1NC(=O)CC1Sc2ccccc2NC1=O (configuration not stated)	/	/	/	0	/	/	/	/
CN1[C@H](C(=O)NC2CCCCC2)[C@@H](CO)[C@@H]2Cn3c(ccc(-c4cccc(F)c4)c3=O)[C@@H]21	-6	4	?	/	1	34	8	16
CC(C)C#Cc1cnc2c(c1)C(=O)N([C@H](C)CO)C[C@H](C)[C@H](CN(C)C(=O)Nc1ccc(F)cc1)O2	-18	-1	116*	1	-51	28	15	86*
CC1(C)CC2/C(CO)=C\C=C[C@@](C)(O)CC[C@]21O (some centres not stated)	/	/	/	0	/	/	/	/
COc1ccccc1-c1ccc2c(c1)O[C@@H](CN(C)S(=O)(=O)c1ccc(C)cc1)[C@@H](C)CN([C@@H](C)CO)S2(=O)=O	-54	0	127*	0	105*	105*	53*	44*
CCCN(C)C[C@@H]1OCCCC[C@H](C)Oc2ccc(NC(=O)CCCN(C)C)cc2C(=O)N([C@@H](C)CO)C[C@@H]1C	-18	9	?	1	0	-28	1	-2
CC(C)C#Cc1ccc([C@@H]2[C@@H](CO)N3CCCCN(S(=O)(=O)Cc4ccccc4)C[C@H]23)cc1	-5	0	117*	/	107*	80	23	105*
COC(=O)c1ccccc1NC(=O)C(C)NS(=O)(=O)c1ccc(F)cc1 (configuration not stated)	/	/	/	0	/	/	/	/
O=C(c1cccc(F)c1)N1CCCCN2[C@@H](CO)[C@H](c3ccc(C#CC4(O)CCCC4)cc3)[C@@H]2C1	11	0	?	/	92	84	6	?
CCC(=O)N1CC2(C1)[C@H](c1ccc(-c3cccc(OC)c3)cc1)[C@H](CO)N2C(C)=O	-5	-3	/	/	/	/	/	/
CCC(=O)N1CC[C@@H]2[C@H]1c1cc(-c3cccc(OC)c3)ccc1N(C)[C@@H]2CO	2	0	105*	/	104*	108*	27	15
CCCNC(=O)N(C)C[C@H]1Oc2cc(C#CCC(C)C)ccc2S(=O)(=O)N([C@@H](C)CO)C[C@@H]1C	-27	-2	106*	-3	100*	31	16	28*
CC(C)CC#Cc1ccc([C@@H]2[C@@H](CO)N3CCCCN(C(=O)Nc4ccccc4)C[C@H]23)cc1	-31	0	?	/	94	84	59*	106*
COc1ccc2c(c1)c(CC(=O)OCc1ccccn1)c(C)n2C(=O)c1ccc(Cl)cc1	/	/	/	1	/	/	/	/
COC(CN1C(=O)C2C3C=CC(C3)C2C1=O)OC (configuration not stated)	/	/	/	0	/	/	/	/
O=C(Cn1cc(Br)c([N+](=O)[O-])n1)Nc1ccccc1F	/	/	/	0	/	/	/	/
O=S(=O)(c1ccccc1F)N1CCCCN2[C@H](C1)[C@H](c1ccc(-c3ccncc3)cc1)[C@@H]2CO	9	-1	96*	/	112*	54	7	10
C[C@H](CO)N1C[C@H](C)[C@@H](CN(C)Cc2ccc(Oc3ccccc3)cc2)Oc2c(NS(=O)(=O)c3ccc(Cl)cc3)cccc2C1=O	-48	-2	102*	/	?	77	21	100*
OC[C@@H]1[C@@H](c2ccc(-c3cccc(F)c3)cc2)[C@H]2CN(Cc3cncnc3)CCCCN12	-6	0	60	/	/	/	/	/
CCn1c(SCC(=O)Nc2cccc3ccccc23)nnc1-c1ccc(Cl)c(Cl)c1	/	/	/	0	/	/	/	/
COc1ccc(N(Cc2cc3cc(C)ccc3[nH]c2=O)C(=O)c2ccccc2)cc1	/	/	/	0	/	/	/	/
COc1ccc(S(=O)(=O)N(C)C[C@H]2OCCCC[C@H](C)Oc3ccc(NC(=O)Cc4ccccc4)cc3C(=O)N([C@@H](C)CO)C[C@@H]2C)cc1	-83*	-4	?	/	107*	43	-10	-18
Cn1c(SCC(=O)Nc2ccccc2C(=O)Nc2ccccc2)nc2ccccc2c1=O	/	/	/	0	/	/	/	/
O=C(c1cccc(F)c1)N1CCCCN2[C@H](CO)[C@H](c3ccc(-c4cccnc4)cc3)[C@H]2C1	-6	1	60	/	/	/	/	/
COc1ccc2c3c([nH]c2c1)[C@@H](CO)N(C(=O)Nc1ccc(F)cc1)CC31CCN(C(=O)Cc2ccncc2)CC1	-76	0	/	/	/	/	/	/
SMILES	Pf Dd2 inh	KDM4C inh	T cruzi growth-1	IDH1 R132H inh	T cruzi growth-2	T cruzi growth-3	3T3 cytotox	NIH3T3 tox 2
COc1ccccc1S(=O)(=O)N1CC[C@@H]2[C@@H](CO)N(C)c3ccc(-c4cccc(C#N)c4)cc3[C@@H]21	-7	2	97*	/	106*	72	15	19
OC[C@H]1Nc2ccc(-c3cccc(F)c3)cc2[C@@H]2[C@H]1CCN2Cc1ccc(F)cc1	-90*	-1	111*	/	?	112*	51*	105*
C[C@H](CO)N1C[C@H](C)[C@@H](CN(C)Cc2ccc(Cl)c(Cl)c2)Oc2ccc(NS(C)(=O)=O)cc2CC1=O	-13	1	?	-10	115*	82	13	100*
COCC#Cc1ccc2c(c1)O[C@H](CN(C)S(=O)(=O)c1cccc(F)c1)[C@H](C)CN([C@H](C)CO)S2(=O)=O	-82*	5	107*	-1	93	74	30	63*
C[C@H](O)C#Cc1ccc([C@H]2[C@@H](CO)N3CCCCN(C(=O)Nc4ccccc4)C[C@H]23)cc1	-20	0	109*	/	37	7	-22	-4
COc1cc(OC)c(NC(=O)CSc2nnc(-c3ccccc3)n2-c2ccccc2)cc1Cl	/	/	/	0	/	/	/	/

Screening data: PubChem BioAssay, Broad Institute
